The text below walks through data of ChEMBL document CHEMBL1155028, “Synthesis and pharmacological investigation of novel 2-aminothiazole-privileged aporphines” (Bioorg Med Chem, 2008).

Holding throughout (assay type): cell-based
One assay addresses D(1A) dopamine receptor (Homo sapiens, UniProt P21728). Kind of assay: Displacement of [3H]SCH-23390 from human dopamine D1 receptor expressed in HEK293 cells.
A further assay has as its target D(2) dopamine receptor (Homo sapiens, UniProt P14416). Kind of assay: Displacement of [3H]spiperone from human dopamine D2 receptor expressed in HEK293 cells. A general note: Loss of bound radioactivity is the signal in a displacement assay; it reports binding, not function.
Assay [1] concerns the target T1, 5-hydroxytryptamine receptor 1A (Rattus norvegicus) (UniProt P19327).
T1 sequence (whole entry): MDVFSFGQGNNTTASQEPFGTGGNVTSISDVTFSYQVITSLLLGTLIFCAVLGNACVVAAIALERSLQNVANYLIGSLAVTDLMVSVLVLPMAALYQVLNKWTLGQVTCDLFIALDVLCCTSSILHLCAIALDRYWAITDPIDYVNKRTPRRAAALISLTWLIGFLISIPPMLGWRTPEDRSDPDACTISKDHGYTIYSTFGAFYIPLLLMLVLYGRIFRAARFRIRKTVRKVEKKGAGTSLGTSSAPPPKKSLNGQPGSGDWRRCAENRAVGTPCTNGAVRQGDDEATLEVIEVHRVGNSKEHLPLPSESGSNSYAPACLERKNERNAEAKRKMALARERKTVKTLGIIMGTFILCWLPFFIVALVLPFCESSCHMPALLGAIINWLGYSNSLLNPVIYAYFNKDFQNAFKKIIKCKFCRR
Kind of assay: Displacement of [3H]8-OH-DPAT from rat 5HT1A receptor expressed in CHO cells at 10 uM. The essentials: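 Duplicate incubations ran 50 min at 30 °C in 50 mM Tris, 4 mM MgCl2, pH 7.4. Nonspecific binding was set with 10 µM WAY100635. Bound ligand was separated on GF/B filters, washed with cold Tris/EDTA buffer, and counted by liquid scintillation.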

In assay [2] the target is T2, 5-hydroxytryptamine receptor 1A (Rattus norvegicus, UniProt P19327).
T2 sequence (P19327 whole entry): T1 sequence (whole entry)
Kind of assay: Displacement of [3H]8-OH-DPAT from rat 5HT1A receptor expressed in CHO cells.

For orientation: Ki means the equilibrium dissociation constant of an inhibitor or competing ligand from its target. High values mean a looser hold on the target, low ones a stronger hold on the target.

D(1A) dopamine receptor, sequence (P21728 whole entry): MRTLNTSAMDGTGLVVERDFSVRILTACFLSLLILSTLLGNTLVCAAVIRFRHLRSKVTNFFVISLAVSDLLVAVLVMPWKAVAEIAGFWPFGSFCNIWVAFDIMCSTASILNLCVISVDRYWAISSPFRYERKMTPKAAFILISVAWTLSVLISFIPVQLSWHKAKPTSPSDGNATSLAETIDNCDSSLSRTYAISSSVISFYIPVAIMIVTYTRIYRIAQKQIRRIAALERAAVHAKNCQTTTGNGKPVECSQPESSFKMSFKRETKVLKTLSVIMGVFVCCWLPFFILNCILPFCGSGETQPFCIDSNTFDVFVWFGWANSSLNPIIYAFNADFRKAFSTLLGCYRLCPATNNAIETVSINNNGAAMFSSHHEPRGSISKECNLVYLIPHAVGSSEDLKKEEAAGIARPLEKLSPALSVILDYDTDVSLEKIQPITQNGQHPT
D(2) dopamine receptor, sequence (P14416 whole entry): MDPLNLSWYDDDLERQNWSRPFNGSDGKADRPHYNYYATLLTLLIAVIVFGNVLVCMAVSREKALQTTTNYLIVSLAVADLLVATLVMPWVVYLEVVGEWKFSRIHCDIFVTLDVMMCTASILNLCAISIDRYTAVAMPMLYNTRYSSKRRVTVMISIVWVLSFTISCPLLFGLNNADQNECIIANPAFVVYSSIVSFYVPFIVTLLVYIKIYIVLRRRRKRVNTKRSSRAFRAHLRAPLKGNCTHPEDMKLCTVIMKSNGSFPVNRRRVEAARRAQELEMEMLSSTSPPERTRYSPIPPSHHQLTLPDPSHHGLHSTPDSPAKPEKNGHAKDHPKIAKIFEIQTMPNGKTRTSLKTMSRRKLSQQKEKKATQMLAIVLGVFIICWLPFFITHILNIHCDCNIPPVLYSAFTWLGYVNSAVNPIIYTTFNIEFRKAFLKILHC

Take `CN1CCc2c3c(cc4nc(N)sc24)-c2c(ccc(O)c2O)C[C@H]31`: the Ki turned out to be 2520 nM at D(1A) dopamine receptor and 328 nM at D(2) dopamine receptor.

Turning to `COc1cc2c3c(c1)-c1c(ccc4sc(N)nc14)C[C@H]3N(C)CC2`, the Activity in assay [1] was 48.1%.

With `COc1cc2c3c(c1)-c1c(N)cccc1C[C@H]3N(C)CC2`, the Activity in assay [1] came out at 94%. Moreover, the Ki came to 78 nM at D(1A) dopamine receptor and 640 nM in assay [2].

As to `CCCCC(=O)Oc1cccc2c1-c1cc(OC)cc3c1[C@@H](C2)N(C)CC3`, the Activity in assay [1] amounted to 100%. For the same molecule, the results for the Ki (on D(1A) dopamine receptor; in assay [2]) were 116 nM and 151 nM, respectively.

For `NCCc1c[nH]c2ccc(O)cc12`, the Activity in assay [1] was 100%.

`CN1CCc2cc(N)cc3c2[C@H]1Cc1cccc(N)c1-3` gave an Activity in assay [1] of 48.1%. In addition, the values for the Ki (on D(1A) dopamine receptor; in assay [2]) were 2920 nM and 2300 nM, respectively.
